Compounds with a hit are over-represented: about 0.85% of the library has one in this group of screens.
V1R ag counter: agonists of human V1a receptor, primary screen, counter-screen for OXTR agonist project, fluorescence, CHO-V1R cells | Vasopressin V1a receptor (Homo sapiens), P37288 | Fluo-8 calcium fluorescence, agonist mode; 0% DMSO, 100% 3 nM vasopressin | activation, % at 3 µM | 320,000 tested, 0.25% active | AID 2797, 2010;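 active = activation above the mean activation of all tested compounds plus 3 SD, per screening run, cut at about 20% in these data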;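 also: signal is peak over basal fluorescence ratio across a 100 second FLIPR read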
Target sequence (P37288 whole entry, looked up): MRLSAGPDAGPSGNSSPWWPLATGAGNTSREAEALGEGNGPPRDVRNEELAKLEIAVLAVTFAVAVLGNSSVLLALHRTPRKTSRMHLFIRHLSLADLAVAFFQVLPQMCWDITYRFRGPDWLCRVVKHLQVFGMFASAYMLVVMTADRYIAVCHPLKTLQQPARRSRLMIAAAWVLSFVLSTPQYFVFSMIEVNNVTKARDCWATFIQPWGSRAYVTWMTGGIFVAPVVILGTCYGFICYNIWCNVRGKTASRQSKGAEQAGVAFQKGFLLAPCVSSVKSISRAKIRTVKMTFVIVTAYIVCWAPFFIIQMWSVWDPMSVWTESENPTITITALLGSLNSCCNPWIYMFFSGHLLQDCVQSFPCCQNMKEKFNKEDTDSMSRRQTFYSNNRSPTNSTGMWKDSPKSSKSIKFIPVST
zfTRPN1 agonist: zebrafish TRPN1 channel agonists, primary screen, cell-based, HEK293, calcium fluorescence; transient receptor potential cation channel N1 (TRPN1/NompC), Danio rerio; HEK293 zebrafish TRPN1-YFP, Fluo-8 calcium fluorescence; 100% = response to 87 µM carbachol; activation, % at 3 µM; 220,000 tested, 0.18% active;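 active = activation above its plate's cutoff, the mean activation of test wells on that plate plus 3 SD, cut at about 19% in these data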;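 also: 0% = DMSO alone and 100% = 87 µM carbachol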
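Material – zebrafish TRPN1-YFP in HEK293 cells · Doses – 3 µM single point · Schedule – dye 1 h 37 °C plus 30 min RT · Signal – Fluo-8 calcium fluorescence, excitation 470-495 nm, emission 515-575 nm · Read-out – % activation versus carbachol response · Control set – carbachol high, DMSO low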
TRPML3 agonist: human TRPML3 channel agonists, primary screen, cell-based, HEK293 TRPML3-YFP, Fluo-8 calcium fluorescence, 3 µM | Mucolipin-3 (Homo sapiens), Q8TDD5 | 100% = the carbachol control signal | activation, % at 3 µM | 220,000 tested, 0.29% active | AID 1448, 2008;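 active = activation above its plate's cutoff, the mean activation of the plate's test wells plus 3 SD, cut at about 12% in these data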;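 also: 0% = DMSO only wells and 100% = carbachol wells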
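Test system: TRPML3-YFP stable HEK293 cells. Doses: single point at 3 µM. Incubation: dye loading 1 h 37 °C then 30 min ambient, 125 s read. Signal: Fluo-8 calcium dye fluorescence, ex 470-495, em 515-575 nm. Measure: percent activation from peak-to-basal fluorescence ratio, scaled between DMSO and carbachol.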
OXTR potentiate: human OXTR potentiators, primary screen, fluorescence, CHO-OTR cells, Fluo-8 calcium | 320,000 tested, 0.061% active | Oxytocin receptor (Homo sapiens), P30559 | activation, % at 3 µM | AID 2445, 2010 | Fluo-8 calcium fluorescence, potentiator mode; 0% = oxytocin EC15, 100% = EC100;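 active = activation above that plate's cutoff, the mean activation of tested compounds plus 3 SD, cut at about 6.6% in these data, passing the limit was not always enough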;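 also: 100% uses oxytocin at 75 nM as the full agonist control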
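System: human OTR in CHO cells / Also added: sub-maximal oxytocin, roughly EC15 / Control set: EC15 oxytocin low, 75 nM oxytocin high / Schedule: 6 min compound pre-incubation at room temperature, 100 s kinetic read / Compound: single-point 3.0 µM / Replication: singlicate / Technique: Fluo-8 calcium dye fluorescence / Read-out basis: % activation of max/min ratio relative to oxytocin controls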
CRFBP-R2 agonist: agonists of CRF-BP/CRF-R2 complex, primary screen, cell-based, HEK293, calcium dye fluorescence, uHTS; activation, % at 13.2 µM; calcium dye fluorescence (FLIPR); percent of saturating CRF peptide response; AID 588473, 2011; 350,000 tested, 0.46% active; CRF-binding protein / CRF receptor 2 complex (human);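 active = activation of at least 50%, plus an integration ratio under a set limit after plate pattern correction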;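 also: plate controls were neutral control wells without compound for no effect and CRF at EC100 for full effect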
OXTR ag: human OXTR agonists, primary screen, fluorescence, CHO-OTR cells, Fluo-8 calcium | 320,000 tested, 0.32% active | Fluo-8 calcium fluorescence; normalized: DMSO 0%, oxytocin 100% | activation, % at 3 µM;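 active = activation above the mean of all tested compounds plus 3 SD, cutoff set per screening run, cut at about 20% in these data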;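 also: peak over basal fluorescence ratio from a 100 s FLIPR kinetic read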
TRPN1 counter: zebrafish TRPN1 channel agonists, counter-screen for TRPML3 agonist project, cell-based, HEK293 TRPN1-YFP, Fluo-8 calcium; activation, % at 3 µM; Fluo-8 calcium fluorescence; scaled: carbachol wells 100%, DMSO wells 0%; 310 tested, 10% active; shares compounds with TRPML3 agonist;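 active = mean activation over replicates above a set limit taken from the earlier TRPN1 channel primary screen, cut at about 19% in these data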;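 also: 100% = carbachol and 0% = 0.3% DMSO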
TRPML3 confirm: human TRPML3 channel agonists, confirmation, cell-based, HEK293 TRPML3-YFP, Fluo-8 calcium, triplicate. shares compounds with TRPML3 agonist. AID 1526, 2009. Fluo-8 calcium fluorescence; 100% set by carbachol, 0% by DMSO. activation, % at 3 µM. 310 tested, 80% active;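 active = activation above a set limit derived from the earlier primary screen, cut at about 12% in these data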
Starred values were filed as active, the others as inactive.

How did CCC1CCCCN1S(=O)(=O)c1ccc(S(=O)(=O)N(Cc2ccccn2)CC2CCCO2)cc1 (configuration not stated) do in these assays?
V1R ag counter: 1; zfTRPN1 agonist: 0; TRPML3 agonist: 28*; OXTR potentiate: -8; CRFBP-R2 agonist: -2; OXTR ag: 2; TRPN1 counter: 2; TRPML3 confirm: 96*

Results for CC(OC(=O)[C@@H]1CCCN1C(=O)c1cccs1)C(=O)Nc1cccc([N+](=O)[O-])c1 (some centres not stated) ?
V1R ag counter: 8; OXTR potentiate: -10; CRFBP-R2 agonist: -3; OXTR ag: 8

What do the screens show for `CC1CCCCC1NC(=O)CN1C(=O)CSc2cc(S(=O)(=O)N3CCCCCC3)ccc21` (configuration not stated)?
V1R ag counter: -2; zfTRPN1 agonist: -1; TRPML3 agonist: 33*; OXTR potentiate: -10; CRFBP-R2 agonist: -4; OXTR ag: -3; TRPN1 counter: -1; TRPML3 confirm: 8

How did N=C1SCC(=O)N1c1ncc(Cc2ccccc2Cl)s1 do in these assays?
zfTRPN1 agonist: 3; TRPML3 agonist: 137*; CRFBP-R2 agonist: 0; TRPN1 counter: 5; TRPML3 confirm: 170*

How did O=C(c1ccccc1F)N(NC(=O)C(O)(c1ccccc1)c1ccccc1)c1ccccc1 do in these assays?
V1R ag counter: -1; zfTRPN1 agonist: -3; TRPML3 agonist: 18*; OXTR potentiate: -8; CRFBP-R2 agonist: -2; OXTR ag: -2; TRPN1 counter: -2; TRPML3 confirm: 30*

Results for Cc1ccccc1OCC(=O)Nc1cc(S(=O)(=O)N2CCCCC2)ccc1N1CCN(C)CC1 ?
V1R ag counter: 1; zfTRPN1 agonist: 0; TRPML3 agonist: 21*; OXTR potentiate: -5; CRFBP-R2 agonist: 0; OXTR ag: 2; TRPN1 counter: 1; TRPML3 confirm: 23*

What do the screens show for `O=C(N/N=C/c1cc(Br)cc([N+](=O)[O-])c1O)c1ccc(NC(=O)c2ccc(F)cc2)cc1`?
V1R ag counter: 0; OXTR potentiate: -8; CRFBP-R2 agonist: -2; OXTR ag: 0

What do the screens show for `COc1ccc(S(=O)(=O)NC2CCCC2)c(Cl)c1Cl`?
V1R ag counter: -1; zfTRPN1 agonist: -2; TRPML3 agonist: 35*; OXTR potentiate: 2; CRFBP-R2 agonist: -1; OXTR ag: -2; TRPN1 counter: -2; TRPML3 confirm: 48*

How did CN(CC(=O)Nc1ccc(F)cc1)C(=O)COC(=O)/C=C/c1ccccc1[N+](=O)[O-] do in these assays?
V1R ag counter: 1; OXTR potentiate: -4; CRFBP-R2 agonist: 0; OXTR ag: 0

Results for CSc1nsc(SC)c1C(=O)N1CCN(S(=O)(=O)c2ccc(C)cc2)C1C(C)C (configuration not stated) ?
V1R ag counter: 0; zfTRPN1 agonist: -1; TRPML3 agonist: 46*; OXTR potentiate: -13; CRFBP-R2 agonist: 1; OXTR ag: -2; TRPN1 counter: -2; TRPML3 confirm: 26*
